Source: paper PMC9359741 (Clinical Cancer Research, 2022)

Legend:
[1] = test system: HNSCC, relapsed/refractory glioblastoma; details: plus spartalizumab; cited from earlier work
[2] = test system: advanced/metastatic PDA or colorectal cancer; details: plus durvalumab; cited from earlier work
pancreatic cancer = details: plus nivolumab; pancreatic cancer (N = 31); MSI-Stable; cited from earlier work
[3] = test system: patients with PDA, PD-1/PD-L1 IR advanced solid tumors or prOVCA; assay: Phase 2, ARRY-382 300 mg QD plus pembrolizumab 200 mg IV Q3W: adverse events; assay type: in vivo, human; details: all patients
Outline: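 Open-label study at 12 US centres with three cohorts: pancreatic ductal adenocarcinoma after ≥1 prior systemic line; tumours progressing on anti-PD-1/PD-L1; ovarian, peritoneal or fallopian cancer progressing ≤6 months after ≥4 platinum cycles. Oral test compound 300 mg QD plus anti-PD-1 antibody 200 mg IV every 3 weeks. AEs, SAEs and labs graded by CTCAE v4.03 in all dosed patients; descriptive summary.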

[4] = test system: patients with selected advanced solid tumors; assay type: in vivo, human; details: Phase 1b
Outline: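 Adults (≥18 y) with histologically or cytologically confirmed selected advanced solid tumours. Oral test compound started at 200 mg QD, with planned escalation to 400 mg QD, plus anti-PD-1 antibody 2 mg/kg IV every 3 weeks. DLT incidence defined the MTD (DLT criteria in supplement). AEs and lab abnormalities were graded by CTCAE v4.03 in all patients given ≥1 dose and summarized descriptively.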

In the case of CNC(=O)c1cc(Oc2ccc3nc(N[C@@H]4CCCC[C@H]4O)sc3c2)ccn1 [BLZ945], the “Patients with a PR” value [1] is listed as 2 patients.
For FC(F)(F)c1ccc(CNc2ccc(Cc3c[nH]c4ncc(Cl)cc34)cn2)cn1 [pexidartinib], the “Patients with stable disease” value [2] is given as 4 patients.
For “cabiralizumab: a CSF-1R–targeting antibody”, the “Patients with a PR” value (pancreatic cancer) is listed as 3 patients.
With “pembrolizumab: humanized monoclonal antibody that blocks the interaction between PD-1 and its ligands PD-L1 and PD-L2 [reference compound]” the “AEs considered to be related to pembrolizumab” value [3] was 36 (63.2%) n (%), the “Pembrolizumab-related AEs: All AEs” value ([4]; Total, N = 19) was 12 (63.2%) n (%) and the “Pembrolizumab-related increased AST” value ([4]; all patients) was 36.8%. For the same compound, the Pembrolizumab-related increased lipase ([4]; all patients) was 26.3%.
